Activity data for one compound are collected here from ChEMBL document CHEMBL4354843, “Structure-Based Design of a Potent and Selective Covalent Inhibitor for SRC Kinase That Targets a P-Loop Cysteine” (J Med Chem, 2020).

Assay [1] has as its target Myosin light chain kinase family member 4 (Homo sapiens) (UniProt Q86YV6). Description: Binding affinity to wild-type human partial length MYLK4 (V79 to S380 residues) expressed in bacterial expression system assessed as residual binding level at 1 uM by Kinomescan method relative to control.
Assay [2] deals with Dual specificity mitogen-activated protein kinase kinase 4 (Homo sapiens) (UniProt P45985). Description: Binding affinity to wild-type human partial length MEK4 (S84 to D399 residues) expressed in mammalian expression system assessed as residual binding level at 1 uM by Kinomescan method relative to control.
For assay [3], the target named is ALK tyrosine kinase receptor (Homo sapiens) (UniProt Q9UM73). Description: Binding affinity to wild-type human partial length ALK (I1088 to E1409 residues) expressed in mammalian expression system assessed as residual binding level at 1 uM by Kinomescan method relative to control.
The target of assay [4] is MAP kinase-activated protein kinase 2 (Homo sapiens) (UniProt P49137). Description: Binding affinity to wild-type human partial length MAPKAPK2 (V48 to D345 residues) expressed in bacterial expression system assessed as residual binding level at 1 uM by Kinomescan method relative to control.
Chain of MAP kinase-activated protein kinase 2 (Homo sapiens) (P49137 whole entry, looked up, the tested form may be a part): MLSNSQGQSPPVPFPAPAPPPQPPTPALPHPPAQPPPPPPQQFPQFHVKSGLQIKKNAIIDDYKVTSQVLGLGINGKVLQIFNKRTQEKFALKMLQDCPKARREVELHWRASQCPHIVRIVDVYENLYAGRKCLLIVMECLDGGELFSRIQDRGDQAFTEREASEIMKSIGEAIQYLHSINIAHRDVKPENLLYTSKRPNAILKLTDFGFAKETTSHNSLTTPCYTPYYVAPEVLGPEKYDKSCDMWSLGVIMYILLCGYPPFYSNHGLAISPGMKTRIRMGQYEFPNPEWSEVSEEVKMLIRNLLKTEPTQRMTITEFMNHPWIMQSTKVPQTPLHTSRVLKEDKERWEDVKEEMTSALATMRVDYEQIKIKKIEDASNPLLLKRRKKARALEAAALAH
For assay [5], the target named is Glycogen synthase kinase-3 beta (Homo sapiens) (UniProt P49841). Description: Binding affinity to wild-type human full length GSK3B (M1 to T433 residues) expressed in mammalian expression system assessed as residual binding level at 1 uM by Kinomescan method relative to control. In a few lines:
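KinomeScan, an active site-directed competition binding panel of 468 kinases. The test compound was at 1 μM. The readout is remaining kinase binding as a percentage of the DMSO control. Scores above 35% were treated as weak binding and not listed.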

The target in assay [6] is Cyclin-dependent kinase 8 (Homo sapiens) (UniProt P49336). Description: Binding affinity to wild-type human partial length CDK8 (M1 to T360 residues) expressed in bacterial expression system assessed as residual binding level at 1 uM by Kinomescan method relative to control.
Assay [7] has as its target Protein kinase C eta type (Homo sapiens) (UniProt P24723). Description: Binding affinity to wild-type human partial length PRKCH (S324 to P683 residues) expressed in bacterial expression system assessed as residual binding level at 1 uM by Kinomescan method relative to control.
The test system of assay [8] is Mast/stem cell growth factor receptor Kit (Homo sapiens), P10721 [V559D,T670I]. Description: Binding affinity to human partial length KIT V559D/T670I double mutant (Y545 to D952 residues) expressed in bacterial expression system assessed as residual binding level at 1 uM by Kinomescan method relative to control. In a few lines: (§1)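 KinomeScan active site-directed competition binding panel (468 kinases), compound tested at 1 μM. Result expressed as remaining kinase signal versus DMSO control (percent of control).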

Assay [9] concerns the target Phosphorylase b kinase gamma catalytic chain, liver/testis isoform (Homo sapiens) (UniProt P15735). Description: Binding affinity to wild-type human partial length PHKG2 (M1 to W300 residues) expressed in bacterial expression system assessed as residual binding level at 1 uM by Kinomescan method relative to control.
Assay [10] deals with Serine/threonine-protein kinase 26 (Homo sapiens) (UniProt Q9P289). Description: Binding affinity to wild-type human full length MST4 (M1 to P416 residues) expressed in mammalian expression system assessed as residual binding level at 1 uM by Kinomescan method relative to control. In a few lines: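 Active-site-directed competition binding panel (KinomeScan) covering 468 kinases. Test agent was screened at 1 μM. The read-out is the remaining kinase signal expressed relative to a DMSO control. Scores above 35%, taken as weak binding, were not reported.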
Chain of Serine/threonine-protein kinase 26 (Homo sapiens) (Q9P289 2-416 limits assumed): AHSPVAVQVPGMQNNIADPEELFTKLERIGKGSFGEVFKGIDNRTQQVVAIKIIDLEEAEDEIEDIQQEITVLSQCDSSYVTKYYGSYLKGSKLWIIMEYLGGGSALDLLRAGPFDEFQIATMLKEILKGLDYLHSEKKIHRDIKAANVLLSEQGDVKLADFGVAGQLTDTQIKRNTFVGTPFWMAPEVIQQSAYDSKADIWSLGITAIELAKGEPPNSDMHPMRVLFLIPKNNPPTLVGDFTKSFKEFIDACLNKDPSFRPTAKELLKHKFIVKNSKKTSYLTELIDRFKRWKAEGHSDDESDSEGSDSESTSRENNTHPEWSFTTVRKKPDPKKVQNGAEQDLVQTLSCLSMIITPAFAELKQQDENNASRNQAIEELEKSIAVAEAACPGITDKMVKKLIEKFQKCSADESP

Assay [11] concerns the target Serine/threonine-protein kinase mTOR (Homo sapiens) (UniProt P42345). Description: Binding affinity to wild-type human partial length MTOR (L1382 to W2549 residues) expressed in mammalian expression system assessed as residual binding level at 1 uM by Kinomescan method relative to control. The method, boiled down: (§2)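 Active-site-directed competition binding panel of 468 kinases (KinomeScan), compound at 1 μM. The read-out is kinase remaining bound, given as a percentage of the DMSO control. […]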

For assay [12], the target named is Platelet-derived growth factor receptor beta (Homo sapiens) (UniProt P09619). Description: Binding affinity to wild-type human partial length PDGFRB (V582 to Y1009 residues) expressed in bacterial expression system assessed as residual binding level at 1 uM by Kinomescan method relative to control. In a few lines:
as §2

Assay [13] relates to ALK tyrosine kinase receptor (Homo sapiens), Q9UM73 [L1196M]. Description: Binding affinity to wild-type human partial length ALK L1196M mutant (I1088 to E1409 residues) expressed in mammalian expression system assessed as residual binding level at 1 uM by Kinomescan method relative to control.
The target of assay [14] is Cyclin-dependent kinase 11A (Homo sapiens) (UniProt Q9UQ88). Description: Binding affinity to wild-type human partial length CDC2L2 (D391 to K730 residues) expressed in bacterial expression system assessed as residual binding level at 1 uM by Kinomescan method relative to control.
Chain of Cyclin-dependent kinase 11A (Homo sapiens) (Q9UQ88 whole entry, the tested form may be a part): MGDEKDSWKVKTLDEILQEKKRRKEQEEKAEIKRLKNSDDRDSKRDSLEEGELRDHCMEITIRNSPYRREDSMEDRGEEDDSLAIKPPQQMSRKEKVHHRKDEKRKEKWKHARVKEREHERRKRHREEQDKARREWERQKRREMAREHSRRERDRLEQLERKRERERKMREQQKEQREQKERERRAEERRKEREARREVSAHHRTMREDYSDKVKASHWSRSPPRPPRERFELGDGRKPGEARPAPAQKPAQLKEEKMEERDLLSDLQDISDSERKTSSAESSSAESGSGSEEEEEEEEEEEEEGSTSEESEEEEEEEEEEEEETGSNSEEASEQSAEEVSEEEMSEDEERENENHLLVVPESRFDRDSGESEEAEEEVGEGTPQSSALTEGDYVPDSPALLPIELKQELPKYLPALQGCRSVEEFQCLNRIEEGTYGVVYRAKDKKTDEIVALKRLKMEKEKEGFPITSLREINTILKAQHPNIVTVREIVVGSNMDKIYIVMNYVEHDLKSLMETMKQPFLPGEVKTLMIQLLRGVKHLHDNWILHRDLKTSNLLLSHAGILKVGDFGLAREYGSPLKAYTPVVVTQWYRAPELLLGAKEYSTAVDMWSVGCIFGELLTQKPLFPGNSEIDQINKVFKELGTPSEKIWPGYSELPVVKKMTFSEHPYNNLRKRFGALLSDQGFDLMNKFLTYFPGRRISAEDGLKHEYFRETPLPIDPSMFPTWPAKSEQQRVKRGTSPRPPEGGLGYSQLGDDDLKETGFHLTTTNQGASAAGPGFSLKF
Assay [15] addresses Serine/threonine-protein kinase Nek10 (Homo sapiens) (UniProt Q6ZWH5). Description: Binding affinity to wild-type human partial length NEK10 (L488 to R809 residues) expressed in mammalian expression system assessed as residual binding level at 1 uM by Kinomescan method relative to control.
Assay [16] has as its target Casein kinase I isoform alpha-like (Homo sapiens) (UniProt Q8N752). Description: Binding affinity to wild-type human full length CSNK1A1L (M1 to N337 residues) expressed in bacterial expression system assessed as residual binding level at 1 uM by Kinomescan method relative to control. In a few lines:
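Active-site-directed KinomeScan competition binding panel covering 468 kinases, compound tested at 1 μM. Each readout is the kinase signal remaining with compound, expressed as a percentage of the DMSO control. […]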

Assay [17] has as its target Ribosomal protein S6 kinase alpha-2 (Homo sapiens) (UniProt Q15349). Description: Binding affinity to wild-type human partial length C-terminal RSK3 kinase domain 2 (V403 to K700 residues) expressed in bacterial expression system assessed as residual binding level at 1 uM by Kinomescan method relative to control.
Assay [18] addresses Serine/threonine-protein kinase PLK2 (Homo sapiens) (UniProt Q9NYY3). Description: Binding affinity to wild-type human partial length PLK2 (H58 to F354 residues) expressed in mammalian expression system assessed as residual binding level at 1 uM by Kinomescan method relative to control.
The target of assay [19] is Leucine-rich repeat serine/threonine-protein kinase 2 (Homo sapiens) (UniProt Q5S007). Description: Binding affinity to wild-type human partial length LRRK2 (H970 to E2527 residues) expressed in mammalian expression system assessed as residual binding level at 1 uM by Kinomescan method relative to control.
Assay [20] addresses Hepatocyte growth factor receptor (Homo sapiens) (UniProt P08581). Description: Binding affinity to wild-type human partial length MET (D1010 to S1367 residues) expressed in bacterial expression system assessed as residual binding level at 1 uM by Kinomescan method relative to control.
Assay [21] has as its system Phosphatidylinositol 4,5-bisphosphate 3-kinase catalytic subunit alpha isoform (Homo sapiens), P42336 [E545A]. Description: Binding affinity to human partial length PIK3CA E545A mutant (R108 to N1068 residues) expressed in mammalian expression system assessed as residual binding level at 1 uM by Kinomescan method relative to control. The method, boiled down:
as §1

Chain of Phosphorylase b kinase gamma catalytic chain, liver/testis isoform (Homo sapiens) (P15735 whole entry, the tested form may be a part, canonical isoform): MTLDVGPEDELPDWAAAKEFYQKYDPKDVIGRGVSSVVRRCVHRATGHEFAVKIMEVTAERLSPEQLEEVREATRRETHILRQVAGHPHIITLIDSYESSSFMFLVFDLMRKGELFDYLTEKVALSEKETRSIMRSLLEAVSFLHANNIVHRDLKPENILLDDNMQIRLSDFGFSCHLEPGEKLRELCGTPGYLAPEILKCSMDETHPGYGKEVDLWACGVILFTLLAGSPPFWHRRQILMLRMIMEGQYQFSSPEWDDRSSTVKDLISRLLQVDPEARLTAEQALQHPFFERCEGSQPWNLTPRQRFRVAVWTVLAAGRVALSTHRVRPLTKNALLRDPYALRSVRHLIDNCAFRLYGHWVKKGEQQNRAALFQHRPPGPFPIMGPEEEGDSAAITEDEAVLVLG
Chain of Serine/threonine-protein kinase Nek10 (Homo sapiens) (Q6ZWH5 whole entry, the tested form may be a part, canonical isoform): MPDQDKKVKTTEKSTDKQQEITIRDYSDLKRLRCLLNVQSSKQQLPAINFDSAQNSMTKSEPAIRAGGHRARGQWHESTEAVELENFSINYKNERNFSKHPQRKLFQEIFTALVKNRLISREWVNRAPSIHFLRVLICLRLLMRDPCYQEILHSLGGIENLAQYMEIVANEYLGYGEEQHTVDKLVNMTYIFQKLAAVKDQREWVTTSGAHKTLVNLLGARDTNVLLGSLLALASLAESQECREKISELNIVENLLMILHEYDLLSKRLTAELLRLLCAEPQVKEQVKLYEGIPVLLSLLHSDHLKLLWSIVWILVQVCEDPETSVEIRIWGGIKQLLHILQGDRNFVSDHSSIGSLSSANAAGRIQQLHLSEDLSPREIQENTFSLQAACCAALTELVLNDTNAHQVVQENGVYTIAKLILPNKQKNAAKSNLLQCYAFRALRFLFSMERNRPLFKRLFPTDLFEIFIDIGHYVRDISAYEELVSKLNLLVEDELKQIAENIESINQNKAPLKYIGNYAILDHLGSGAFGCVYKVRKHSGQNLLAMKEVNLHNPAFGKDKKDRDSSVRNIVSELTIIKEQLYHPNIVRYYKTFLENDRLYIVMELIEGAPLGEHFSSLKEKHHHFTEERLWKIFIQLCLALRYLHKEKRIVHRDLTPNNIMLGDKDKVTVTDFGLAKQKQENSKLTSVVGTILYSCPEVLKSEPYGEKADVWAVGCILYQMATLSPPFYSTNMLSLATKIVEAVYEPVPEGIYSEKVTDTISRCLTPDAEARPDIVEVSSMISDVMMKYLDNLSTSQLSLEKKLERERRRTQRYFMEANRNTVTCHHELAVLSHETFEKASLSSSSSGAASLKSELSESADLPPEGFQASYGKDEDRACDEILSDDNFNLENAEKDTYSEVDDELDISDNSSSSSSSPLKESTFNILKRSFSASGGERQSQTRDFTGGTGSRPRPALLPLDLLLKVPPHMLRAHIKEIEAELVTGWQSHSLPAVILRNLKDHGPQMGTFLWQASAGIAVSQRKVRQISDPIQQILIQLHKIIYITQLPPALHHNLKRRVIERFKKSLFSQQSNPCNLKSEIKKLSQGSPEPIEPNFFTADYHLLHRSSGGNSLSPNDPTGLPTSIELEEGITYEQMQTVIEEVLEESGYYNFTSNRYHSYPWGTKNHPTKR
Chain of Phosphatidylinositol 4,5-bisphosphate 3-kinase catalytic subunit alpha isoform (Homo sapiens), P42336 [E545A] (P42336 whole entry E545A, the tested form may be a part, canonical isoform): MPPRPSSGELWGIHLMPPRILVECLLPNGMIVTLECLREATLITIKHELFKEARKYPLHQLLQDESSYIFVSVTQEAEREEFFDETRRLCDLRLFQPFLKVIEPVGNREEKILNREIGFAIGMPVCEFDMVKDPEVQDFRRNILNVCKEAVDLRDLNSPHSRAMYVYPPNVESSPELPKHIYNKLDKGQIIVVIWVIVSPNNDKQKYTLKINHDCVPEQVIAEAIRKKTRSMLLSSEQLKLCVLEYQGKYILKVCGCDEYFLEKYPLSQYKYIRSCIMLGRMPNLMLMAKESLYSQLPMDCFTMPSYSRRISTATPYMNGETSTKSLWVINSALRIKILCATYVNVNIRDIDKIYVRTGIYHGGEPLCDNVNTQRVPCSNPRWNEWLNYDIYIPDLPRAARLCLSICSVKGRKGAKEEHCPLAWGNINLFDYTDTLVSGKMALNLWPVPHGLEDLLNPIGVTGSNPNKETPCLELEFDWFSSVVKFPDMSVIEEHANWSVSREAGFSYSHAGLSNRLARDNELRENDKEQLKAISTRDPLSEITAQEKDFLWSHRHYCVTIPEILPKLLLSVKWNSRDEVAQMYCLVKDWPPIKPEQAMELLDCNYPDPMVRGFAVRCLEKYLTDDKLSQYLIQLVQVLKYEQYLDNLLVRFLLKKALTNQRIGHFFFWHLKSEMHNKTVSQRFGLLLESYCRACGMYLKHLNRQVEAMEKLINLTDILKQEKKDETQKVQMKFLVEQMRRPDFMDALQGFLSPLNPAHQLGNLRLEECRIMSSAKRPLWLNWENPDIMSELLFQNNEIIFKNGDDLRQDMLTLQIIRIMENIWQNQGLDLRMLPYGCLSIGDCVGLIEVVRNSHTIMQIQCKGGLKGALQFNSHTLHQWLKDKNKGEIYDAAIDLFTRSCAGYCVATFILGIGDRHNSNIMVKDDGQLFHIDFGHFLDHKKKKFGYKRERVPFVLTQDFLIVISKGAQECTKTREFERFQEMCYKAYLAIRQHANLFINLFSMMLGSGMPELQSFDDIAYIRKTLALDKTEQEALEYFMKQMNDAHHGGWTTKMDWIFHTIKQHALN
Chain of Ribosomal protein S6 kinase alpha-2 (Homo sapiens) (Q15349 whole entry, the tested form may be a part): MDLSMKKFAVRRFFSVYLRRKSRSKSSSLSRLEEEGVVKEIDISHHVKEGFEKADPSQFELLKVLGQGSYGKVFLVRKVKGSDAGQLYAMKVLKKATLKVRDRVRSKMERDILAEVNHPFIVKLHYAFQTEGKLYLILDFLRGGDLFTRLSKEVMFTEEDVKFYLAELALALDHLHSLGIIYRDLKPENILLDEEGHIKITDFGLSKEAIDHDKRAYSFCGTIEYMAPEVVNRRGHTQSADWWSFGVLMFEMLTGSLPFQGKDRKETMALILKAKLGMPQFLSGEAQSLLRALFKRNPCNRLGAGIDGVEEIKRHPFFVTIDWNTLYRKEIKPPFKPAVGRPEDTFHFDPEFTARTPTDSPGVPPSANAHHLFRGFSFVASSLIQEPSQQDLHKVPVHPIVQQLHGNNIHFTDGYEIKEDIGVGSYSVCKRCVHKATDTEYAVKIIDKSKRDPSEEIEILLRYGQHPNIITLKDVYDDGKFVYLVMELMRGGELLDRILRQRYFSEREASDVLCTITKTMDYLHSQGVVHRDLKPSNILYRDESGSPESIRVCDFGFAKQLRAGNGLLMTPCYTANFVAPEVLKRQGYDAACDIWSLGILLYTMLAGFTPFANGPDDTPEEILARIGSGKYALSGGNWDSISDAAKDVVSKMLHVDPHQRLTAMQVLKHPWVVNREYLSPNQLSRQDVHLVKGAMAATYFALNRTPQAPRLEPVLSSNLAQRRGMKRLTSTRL

For `C=CC(=O)Nc1ccccc1Nc1nc(Nc2ccc(N3CCN(C)CC3)cc2)ncc1C(=O)Nc1c(C)cccc1Cl`, the Activity in assay [1] was found to be 100%; in assay [2], 91%; in [3] it was 100%; in [4], 100%; in assay [5], 98%; in assay [6], 100%. Further, the Activity was 100% in assay [7]; 100% in [8]; 100% in assay [9]; 85% in assay [10]; 98% in assay [11]; 29% in assay [12]. The Activity in assay [13] was determined as 90%; in assay [14] it was 100%; in [15], 100%; in assay [16], 100%; in assay [17], 100%; in assay [18], 100%. Further, the Activity amounted to 100% in assay [19], 100% in assay [20] and 94% in assay [21].
